The series is described as follows: Toxicity liver stage against HepG2, at 10uM. The series is classed as cell-based. Also noted: test concentration 10 uM, cell line HepG2-A16-CD81EGFP. The note with it: human, HepG2-A16-CD81EGFP cells; read-out: INHIBITION
In outline:
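Uninfected HepG2-A16-CD81EGFP cells, 3 × 10^3 per well, 1536-well, plated on prespotted compound at 10 μM final, parasite-free screening media added to match infected plates; puromycin 10 μM positive, DMSO 0.5% negative; run in parallel with 48 h PbLuc assay at 37 °C, 5% CO2; viability by CellTiter-Glo luminescence, normalized to controls.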
For the molecule `c1ccc(N2CCCC3(CCN(Cc4nccs4)C3)C2)nc1` (stereo not drawn), the cytotoxicity at 10 µM amounted to 6.94%.

In the case of `Cc1ccc(C(=O)N2C[C@@H]3[C@@H](C2)OCC(=O)N3Cc2cccnc2)o1`, the cytotoxicity at 10 µM was determined as 3.8%. With `CC(=O)NC1CCN(c2ccnc(C3CCNCC3)c2)CC1`, the cytotoxicity at 10 µM is -6.15%. The value for `CCCN1CCN(C(=O)c2ccn(COc3ccc(F)cc3)n2)CC1` was 8.88%; that for `Cc1c(CN2CCCC(O)C2)[nH]c2ccc(F)cc12` (stereo not drawn) was 9.35%; that for `Cc1cc(C)c(-n2cc(CCO)cn2)cc1C` was 0.334%.

Turning to `CN1CCN(c2ccccc2NC(=O)NCCc2ccc(O)cc2)CC1`, the cytotoxicity at 10 µM is -0.37%. Next, `CC(C)C(=O)Nc1cccc(CNC(=O)CSCc2ccccn2)c1`: 9.65%; `O=C(Cc1ccc(F)cc1)N1CCn2c(Cn3cncn3)cnc2C1`: -67.3%; `c1coc(CN2C[C@@H]3CCCO[C@@H]3[C@H](N3CCCC3)C2)c1`: -2.02%.

On to `Cc1c[nH]c(CN2CCCCC2CCn2ccnc2C)c(C)c1=O` (stereo not drawn), for which the cytotoxicity at 10 µM turned out to be 0.585%. Consider `CN(C)c1ccc(C(=O)N2CCCC2c2cnn(C)c2)nn1` (stereo not drawn), for which the cytotoxicity at 10 µM is -10.3%. On to `CC(C)(C)c1cnc(CNc2cccc(Cn3cnnc3)c2)o1`, for which the cytotoxicity at 10 µM stood at 2.72%. Next, `N#Cc1ccc(S(=O)(=O)Nc2ccc(N3CCOCC3)cn2)cc1`: 0.966%; `O=C(NCC1Cn2nnc(-c3ccncc3)c2CO1)c1ccc[nH]1` (stereo not drawn): 1.6%.

For `Cn1ccnc1CNC[C@H]1Cn2cc(-c3ccccc3)nc2CO1`, the cytotoxicity at 10 µM was -6.09%. For the molecule `CCN1CCC(=O)N(C)Cc2cc(F)ccc21`, the cytotoxicity at 10 µM turned out to be 9.78%. Next, `O=C(NCCCO)Nc1cccc(Cl)c1F`: 2.79%. Take `CN1CC2(CCC1=O)CCN(CC[C@@H](O)c1ccccc1)CC2`: the cytotoxicity at 10 µM is -0.355%. The value for `Cc1cccc(CN2C[C@H](OCc3ccccn3)[C@H]3COC[C@H]32)n1` was -92.6%. The value for `COc1nn(C)c2c1CCCN(C(=O)c1ccc3c(c1)OCO3)C2` was 13.1%; that for `CC(C)COC(=O)N1CCCN(Cc2nnc(C(C)(C)C)o2)CC1` was 11.1%. The value for `CCOc1ccccc1N(C)C(=O)c1ccc(Cl)cn1` was 0.0381%; that for `O=C(CCOc1ccc(F)cc1)N1CCCC1Cn1cccn1` (stereo not drawn) was -2.7%; that for `CCN1CC2(CC1=O)CN(Cc1cnn(C)c1)CCN(C(=O)N(C)C)C2` (stereo not drawn) was -1.9%. Consider `COC(=O)CC1CCN(C(=O)Nc2ccc(-c3ccn[nH]3)cc2)C1` (stereo not drawn), for which the cytotoxicity at 10 µM stood at 3.57%. Take `COc1cccc2c(=O)n(CCN3CCNCC3)cnc12`: the cytotoxicity at 10 µM worked out at 0.623%. The value for `Fc1ccc(N2CCCN(c3ccc(Cn4ccnc4)cn3)CC2)cc1` was 26.2%.

Take `c1ccc(N2CCCC3(COCCN(c4nccs4)C3)C2)nc1` (stereo not drawn): the cytotoxicity at 10 µM is -8.89%. Next, `CCC(O)CN(C)Cc1nnc2ccccn12` (stereo not drawn): -26.7%; `Cc1ccc(O)c(-c2cc(NCCO)nc3[nH]ccc23)c1`: 14.1%. The value for `Cc1ccccc1C1CCN(CCNC(=O)CS(C)(=O)=O)C1` (stereo not drawn) was -49.5%; that for `O=C1NC(c2cnc(C3CCC3)s2)Nc2ncccc21` (stereo not drawn) was 0.992%; that for `N#CCCN(CCN1CCOCC1)Cc1ccc(F)c(Br)c1` was -5.01%.

Turning to `CN(Cc1ccccc1)C1COC2(CCN(Cc3nccs3)CC2)C1` (stereo not drawn), the cytotoxicity at 10 µM is -19.5%. Next, `CC[C@@H]1N(Cc2cccnc2)CCC[C@]12CCC(=O)N2C`: -0.213%; `N#Cc1c(N2CCOCC2)nsc1-c1cccnc1`: 17%. Next, `O=C(CC1CCCCC1)N1CCC(c2ncc3c(n2)CCNC3)CC1`: -8.21%; `Cc1cc(C)n(C2CCCN(C(=O)Cc3ccc(C#N)cc3)C2)n1` (stereo not drawn): -1.31%; `O=C(NCC1(N2CCOCC2)CCSC1)Nc1ccccn1` (stereo not drawn): 8.64%.

In the case of `Cc1ccc2nc(-c3nc4c([nH]3)CCCNC4=O)cn2c1`, the cytotoxicity at 10 µM was 4.42%. In the case of `O=C1NC2(CCN(C(=O)Cc3ccsc3)CC2)CC1c1ccccc1` (stereo not drawn), the cytotoxicity at 10 µM is -2.04%. The value for `CCS(=O)(=O)N1CCC(c2nnc(CN3CCCC3)n2C2CC2)CC1` was 14.9%; that for `Cn1nc(C2CCN(C(=O)Cc3ccsc3)CC2)c2cccnc21` was -4.9%; that for `CCCn1nc(-c2nc(C3CC3)no2)ccc1=O` was 1.77%. The value for `Cn1cc(CNC2CC3(CCN(S(C)(=O)=O)CC3)c3ccccc32)cn1` (stereo not drawn) was -110%; that for `COC(=O)[C@@H]1Cc2ncn(C)c2CN1S(=O)(=O)c1ccc(C)cc1` was 2.08%. Next, `c1ccc2c(c1)CC(CNCc1ccncc1)(N1CCCCC1)C2`: -7.72%; `Fc1cccnc1Oc1cc(F)c(CN2CCCC2)c(Cl)c1`: 3.3%; `CCc1cc(N[C@H]2CCC[C@H]2CO)n2nc(C)c(C)c2n1`: 3.41%.

In the case of `COc1ccccc1OCC(=O)NS(=O)(=O)c1ccccc1F`, the cytotoxicity at 10 µM was -18%. The value for `O=C(O)C(c1ccc2c(c1)OCCO2)N1CCSCC1` (stereo not drawn) was 1.38%; that for `CC(C)c1cc(NC(CO)CO)n2nccc2n1` was 6.33%; that for `CS(=O)(=O)N1C[C@@H](O)[C@H](N2CCN(c3ccccc3)CC2)C1` was 20.3%.

Take `COCC(C)N(C)C(=O)c1nc(S(C)(=O)=O)n2ccccc12` (stereo not drawn): the cytotoxicity at 10 µM was -11%. Next, `CCOCCCNC(=O)C1(C)CCC(=O)N1c1cc(OC)ccc1OC` (stereo not drawn): 0.957%. Next, `COc1cccc(CNC(=O)CC2CSc3ncc(C)c(=O)n32)c1` (stereo not drawn): 10.4%; `COc1c(CNCc2cccnc2OC2CCCC2)c(C)nn1C`: -2.01%. Next, `O=C(NCc1ccco1)[C@@H]1CC[C@@H]2[C@@H](CCN2Cc2ccc(F)cc2)O1`: -0.748%. On to `Cc1nnc(CN2CCCC2c2ccc(C(C)(C)C)cc2)o1` (stereo not drawn), for which the cytotoxicity at 10 µM was -8.48%. The value for `CN(CCCNC(=O)C1CCCN(C(N)=O)C1)S(C)(=O)=O` (stereo not drawn) was -4.76%. The value for `CCOc1cccc(C(=O)N(CCC#N)Cc2ccccn2)c1` was 5.42%; that for `Clc1cncc(NCc2cccc(COC3CCOCC3)c2)n1` was 14.6%; that for `Cc1cnc(N2CCCC(c3ccccc3)C2)nc1-c1ncnn1C` (stereo not drawn) was -1.79%.

Regarding `Clc1ccc(OCCCN2CCOC(Cn3cncn3)C2)cc1` (stereo not drawn), the cytotoxicity at 10 µM is -10%. Next, `Cc1cc(-c2cc(-c3cc(CC(=O)O)cs3)nc(N)c2C#N)oc1C`: -6.25%. The value for `Cc1ccccc1-n1cc(-c2ccnc(N3CCCC(O)C3)n2)cn1` (stereo not drawn) was 6.48%. On to `CCOCCOC(C)C(=O)Nc1ccc2c(ccn2CC)c1` (stereo not drawn), for which the cytotoxicity at 10 µM worked out at 3.99%. The value for `Cc1c(-c2cccs2)nn2c(=O)c3c([nH]c12)CN(C(=O)C1CC1)C3` was -4.02%; that for `CC(C(=O)N1CCCC1)N1CCN(c2ncc(Cl)cn2)CC1` (stereo not drawn) was -3.34%; that for `Cc1nc2c(c(NCC(O)C(F)(F)F)n1)CCNCC2` (stereo not drawn) was 5.37%. Next, `CNC(=O)Cc1noc(Cc2cccc(Br)c2)n1`: 1.06%. Next, `CCCNC(=O)c1cc(Br)c2c(c1)OCCO2`: 9.65%.

In the case of `c1ccc(Cc2nnc([C@H]3CCN(C4CCCCC4)C3)o2)cc1`, the cytotoxicity at 10 µM was -1.14%. The value for `CCc1nc(NCCc2c(C)nn(CC)c2C)c2cnn(C)c2n1` was 9.33%; that for `CC(=O)N1C[C@@H](c2ccsc2)[C@@H]2CN(CC3CCCCC3)CC[C@@H]21` was -7.99%; that for `CCOCC(=O)N1CCC2(CC1)CN(Cc1cccnc1)C(=O)CO2` was -0.125%. The value for `CN(C)CCOCC1CN(CCN(C)C)Cc2ccnn2C1` (stereo not drawn) was 0.656%.

`Cc1ncsc1CNc1ccn(Cc2ccccc2)n1`: the cytotoxicity at 10 µM was 9.58%.

Consider `COCCNC(=O)Cn1cc(OCc2ccccc2)c(=O)cc1CO`, for which the cytotoxicity at 10 µM was -7.44%.

With `COc1cccc(NC(=O)NCC2CCCN(C3CCOCC3)C2)c1` (stereo not drawn), the cytotoxicity at 10 µM was -2.48%. The value for `c1ccc2oc(CN3CCOC(Cn4cccn4)C3)nc2c1` (stereo not drawn) was -18.2%. Next, `CCc1nncn1CCNC(=O)Nc1ccc2c(c1)CCCO2`: 1.79%. Next, `CCC(C)C(=O)NCc1ccn(-c2ccc(F)cc2)n1` (stereo not drawn): -2.42%. `c1cnc(N2CCOCC3(C2)CN(c2nccs2)CCO3)nc1` (stereo not drawn): the cytotoxicity at 10 µM was -104%. Next, `CC(=O)c1ccc(-n2c(C)cn(CCC#N)c2=O)cc1`: 19.3%.

On to `CNC(=O)[C@@H]1C[C@@H](n2cc(-c3ccc(Cl)cc3)nn2)CN1`, for which the cytotoxicity at 10 µM was -3.95%. The value for `CN(C)S(=O)(=O)c1ccc(CN2CCCC2c2ccccc2)o1` (stereo not drawn) was -5.72%; that for `Cc1n[nH]c(C)c1-c1cnc(CC2CCN(C)C2)cn1` (stereo not drawn) was -2.11%; that for `CCn1cnnc1C1CCN(C(=O)c2cccc3c2ccn3C)CC1` was -8%. Next, `CN1CCC(c2[nH]ncc2S(C)(=O)=O)CC1`: -7.06%; `COc1cccc(OCCNC(=O)CN2CCN(C)CC2C)c1` (stereo not drawn): -2.5%; `CCc1ncc(C(=O)N2CCOCC2CC(=O)c2ccccc2)s1` (stereo not drawn): 2.58%. Next, `CCc1nnc(Nc2cccc(C3CCCN(CC(C)(C)C)C3)n2)s1` (stereo not drawn): -33.9%; `CCOCCN1CCN(CCOCC(F)(F)F)CC1`: 1.83%; `O=S(=O)(Nc1cnc(N2CCOCC2)nc1)c1ccc(Cl)cc1`: -5.82%. On to `CC(C)=CCN1CCN(Cc2cc(C)n[nH]2)CC1CCO` (stereo not drawn), for which the cytotoxicity at 10 µM was determined as 1.96%. Next, `Cc1cc(SC(C)(C)C)ccc1NC(=O)CNC(N)=O`: 7.94%.

The values above are taken from ChEMBL document CHEMBL4513216, “Probing the Open Global Health Chemical Diversity Library for Multistage-Active Starting Points for Next-Generation Antimalarials” (ACS Infect Dis, 2020).
